From ChEMBL document CHEMBL1158519, “Syntheses and antibacterial activity studies of new oxazolidinones from nitroso Diels-Alder chemistry” (2010)

Experiments:
Format in all cases: functional
Conditions in all cases: read-out: DIZ
Staphylococcus aureus [1] = experiment: Antimicrobial activity against wild type Staphylococcus aureus SG 511 at 2 mM after overnight incubation by agar diffusion method
In short: (§1)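 Agar diffusion: 9 mm wells cut in Standard I Nutrient Agar or Mueller Hinton II agar, each loaded with 50 µl of a 2.0 mM compound solution in 1:9 DMSO:MeOH. Ciprofloxacin was run as control at 5 µg/mL in H2O. Plates were incubated at 37 °C for 24 h, and the inhibition zone diameter was read in mm. Zones were flagged as partially clear, unclear with colonies, or faint.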

Pseudomonas aeruginosa [2] = experiment: Antimicrobial activity against Pseudomonas aeruginosa K799/61 mutant at 2 mM after overnight incubation by agar diffusion method
In short: (§2)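 Agar well diffusion: 50 µl of a 2.0 mM solution in 1:9 DMSO:MeOH placed in 9 mm wells cut in nutrient agar or Mueller Hinton II agar; plates incubated 37 °C for 24 h, then inhibition zone diameter measured in mm. Zones scored as clear, partially clear, unclear (many colonies inside) or faint. Ciprofloxacin positive control at 5 µg/mL in water.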

Enterococcus faecalis [3] = experiment: Antimicrobial activity against Enterococcus faecalis ATCC 49532 at 2 mM after overnight incubation by agar diffusion method; in short: as §1
Escherichia coli [4] = experiment: Antimicrobial activity against Escherichia coli ATCC 25922 at 2 mM after overnight incubation by agar diffusion method; in short: as §1
Pseudomonas aeruginosa [5] = experiment: Antimicrobial activity against wild type Pseudomonas aeruginosa K799 at 2 mM after overnight incubation by agar diffusion method; in short: as §1
Mycolicibacterium vaccae = experiment: Antimicrobial activity against Mycobacterium vaccae IMET 10670 at 2 mM after overnight incubation by agar diffusion method; in short: as §1
Micrococcus luteus = experiment: Antimicrobial activity against Micrococcus luteus ATCC 10240 at 2 mM after overnight incubation by agar diffusion method; in short: as §1
Bacillus subtilis = experiment: Antimicrobial activity against Bacillus subtilis ATCC 6633 at 2 mM after overnight incubation by agar diffusion method; in short: as §1
Escherichia coli [6] = experiment: Antimicrobial activity against Escherichia coli X580 at 2 mM after overnight incubation by agar diffusion method
Enterococcus faecalis [7] = experiment: Antimicrobial activity against vancomycin-resistant Enterococcus faecalis 1528 at 2 mM after overnight incubation by agar diffusion method; in short: as §2
Staphylococcus aureus [8] = experiment: Antimicrobial activity against methicillin-resistant Staphylococcus aureus 143/93 at 2 mM after overnight incubation by agar diffusion method; in short: as §2

| SMILES | zone of inhibition at 2000 µM (Staphylococcus aureus [1]) | zone of inhibition at 2000 µM (Pseudomonas aeruginosa [2]) | zone of inhibition at 2000 µM (Enterococcus faecalis [3]) | zone of inhibition at 2000 µM (Escherichia coli [4]) | zone of inhibition at 2000 µM (Pseudomonas aeruginosa [5]) | zone of inhibition at 2000 µM (Mycolicibacterium vaccae) | zone of inhibition at 2000 µM (Micrococcus luteus) | zone of inhibition at 2000 µM (Bacillus subtilis) | zone of inhibition at 2000 µM (Escherichia coli [6]) | zone of inhibition at 2000 µM (Enterococcus faecalis [7]) | zone of inhibition at 2000 µM (Staphylococcus aureus [8]) |
| --- | --- | --- | --- | --- | --- | --- | --- | --- | --- | --- | --- |
| O=C1O[C@@H](COC(=O)N2OC3C=CC2C3)CN1c1ccc(N2CC[S+]([O-])CC2)c(F)c1 (some centres not stated) | 18 mm | 11 mm | 19 mm | 0 mm | 0 mm | 35 mm | 22 mm | 21 mm |  |  |  |
| O=C(NO)OC[C@H]1CN(c2ccc(N3CCSCC3)c(F)c2)C(=O)O1 | 16 mm | 0 mm | 16 mm | 0 mm | 0 mm |  | 33 mm | 16 mm | 20 mm |  |  |
| O=C(NO)OC[C@H]1CN(c2ccc(N3CCOCC3)c(F)c2)C(=O)O1 | 18 mm | 0 mm | 22 mm | 12 mm | 0 mm |  | 37 mm | 23 mm | 0 mm |  |  |
| CC(C)(C)OC(=O)N1CCN(c2ccc(N3C[C@H](CO)OC3=O)cc2F)CC1 | 24 mm | 10 mm | 21 mm | 0 mm | 0 mm |  | 34.5 mm | 23 mm |  |  |  |
| O=C1O[C@@H](CO)CN1c1ccc(N2CCOCC2)c(F)c1 | 23 mm | 11 mm | 21 mm | 0 mm | 0 mm | 43 mm | 38 mm | 26 mm |  |  |  |
| O=C1O[C@@H](CO)CN1c1ccc(N2CCSCC2)c(F)c1 | 24 mm | 11 mm | 21.5 mm | 0 mm | 0 mm | 43 mm | 41 mm | 26 mm |  |  |  |
| O=C(N[C@H]1C=C[C@@H](O)C1)OC[C@H]1CN(c2ccc(N3CCOCC3)c(F)c2)C(=O)O1 | 15 mm | 0 mm |  |  |  | 18 mm |  | 14 mm |  | 12 mm | 14 mm |
| O=C(N[C@H]1C=C[C@@H](O)CC1)OC[C@H]1CN(c2ccc(N3CCOCC3)c(F)c2)C(=O)O1 | 14 mm | 0 mm |  |  |  | 0 mm |  | 13 mm |  | 12 mm | 14 mm |
| O=C(N[C@H]1C=C[C@@H](O)CC1)OC[C@H]1CN(c2ccc(N3CCSCC3)c(F)c2)C(=O)O1 | 0 mm | 10 mm | 12 mm | 0 mm | 0 mm | 0 mm | 14 mm | 12 mm |  |  |  |
| CC(C)(C)OC(=O)N1CCN(c2ccc(N3C[C@H](COC(=O)NO)OC3=O)cc2F)CC1 | 17 mm | 0 mm | 20 mm | 12 mm | 0 mm |  | 33 mm | 22 mm | 0 mm |  |  |
| O=C1O[C@@H](COC(=O)N2OC3C=CC2C3)CN1c1ccc(N2CCOCC2)c(F)c1 (some centres not stated) | 15 mm | 0 mm |  |  |  | 30 mm |  | 17 mm |  | 19 mm | 25 mm |
| O=C1O[C@@H](COC(=O)N2OC3C=CC2CC3)CN1c1ccc(N2CC[S+]([O-])CC2)c(F)c1 (some centres not stated) | 15 mm | 10 mm | 17 mm | 0 mm | 0 mm | 18 mm | 15 mm | 17 mm |  |  |  |
| CC(C)(C)OC(=O)N1CCN(c2ccc(N3C[C@H](COC(=O)N[C@H]4C=C[C@@H](O)C4)OC3=O)cc2F)CC1 | 14 mm | 10 mm | 12.5 mm | 0 mm | 0 mm | 12 mm | 12 mm | 13 mm |  |  |  |
| O=C(N[C@H]1C=C[C@@H](O)C1)OC[C@H]1CN(c2ccc(N3CCSCC3)c(F)c2)C(=O)O1 | 12.5 mm | 10 mm | 12.5 mm | 0 mm | 0 mm | 18 mm | 15 mm | 14 mm |  |  |  |
| CC(=O)OC[C@H]1CN(c2ccc(N3CCOCC3)c(F)c2)C(=O)O1 | 26 mm | 17 mm | 24 mm | 0 mm | 0 mm | 43 mm | 38 mm | 26.5 mm |  |  |  |
| CC(C)(C)OC(=O)N1CCN(c2ccc(N3C[C@H](COC(=O)N4OC5C=CC4C5)OC3=O)cc2F)CC1 (some centres not stated) | 13 mm | 0 mm | 19 mm | 0 mm | 14 mm | 19 mm | 16 mm | 12 mm |  | 16 mm | 19 mm |
| CC(C)(C)OC(=O)N1CCN(c2ccc(N3C[C@H](COC(=O)N4OC5C=CC4CC5)OC3=O)cc2F)CC1 (some centres not stated) | 16 mm | 0 mm |  |  |  | 13 mm |  | 18 mm |  | 12 mm | 14 mm |
| O=C1O[C@@H](COC(=O)N2OC3C=CC2CC3)CN1c1ccc(N2CCOCC2)c(F)c1 (some centres not stated) | 16 mm | 0 mm |  |  |  | 15 mm |  | 19 mm |  | 16 mm | 18 mm |
| CC(C)(C)OC(=O)N1CCN(c2ccc(N3C[C@H](COC(=O)N[C@H]4C=C[C@@H](O)CC4)OC3=O)cc2F)CC1 | 0 mm | 12 mm | 12 mm | 0 mm | 0 mm | 0 mm | 0 mm | 0 mm |  |  |  |
| O=C(O)c1cn(C2CC2)c2cc(N3CCNCC3)c(F)cc2c1=O [CIPROFLOXACIN] | 24 mm | 39 mm | 13 mm | 31 mm | 35 mm | 19 mm | 0 mm | 29.5 mm |  | 15 mm | 0 mm |
| CC(=O)NC[C@H]1CN(c2ccc(N3CCOCC3)c(F)c2)C(=O)O1 [LINEZOLID] | 27 mm | 10 mm | 25 mm | 0 mm | 0 mm | 42 mm | 38 mm | 31 mm | 0 mm |  |  |
